{
  "source": "ChEMBL document CHEMBL5252546",
  "about": "“Salutaxel, a Conjugate of Docetaxel and a Muramyl Dipeptide (MDP) Analogue, Acts as Multifunctional Prodrug That Inhibits Tumor Growth and Metastasis” (J Med Chem, 2018)",
  "key": {"[1]": {"system": "4T1", "assay": "Antitumor activity against mouse 4T1 cells implanted in BALB/c mouse assessed as decrease in serum MMP9 level at 5.7 mg/kg,iv administrated once per week for 4 weeks in presence of MDA-205 by ELISA", "type": "functional, organism-based"}, "[2]": {"system": "4T1", "assay": "Antitumor activity against mouse 4T1 cells implanted in BALB/c mouse assessed as increase in tumor NOD1 expression level at 5.7 mg/kg,iv administrated once per week for 4 weeks in presence of compound 5b by western blot assay", "type": "functional, organism-based", "method_in_brief": "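Tumour-bearing BALB/c mice (4T1 cells into mammary fat pad) given iv saline vehicle or test agents once weekly for 4 weeks. Tumours excised and probed by western blot for MMP9, MMP2 and NOD1, β-actin as loading control. Bands averaged over five mice per group; representative of two independent experiments.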"}, "[3]": {"system": "4T1", "assay": "Antitumor activity against mouse 4T1 cells implanted in BALB/c mouse assessed as decrease in spleen MMP2 expression level at 5.7 mg/kg,iv administrated once per week for 4 weeks in presence of MDA-205 by western blot assay", "type": "functional, organism-based", "method_in_brief": "(§1)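 4T1 cells injected into mammary fat pads of BALB/c mice. Saline vehicle or test article given iv once weekly for 4 weeks. Spleen, lung and tumor lysates immunoblotted for MMP2/MMP9 with β-actin as loading control. Bands averaged over five mice per group, representative of two independent experiments.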"}, "[4]": {"system": "4T1", "assay": "Antitumor activity against mouse 4T1 cells implanted in BALB/c mouse assessed as decrease in spleen MMP2 expression level at 5.7 mg/kg,iv administrated once per week for 4 weeks in presence of compound 5b by western blot assay", "type": "functional, organism-based", "method_in_brief": "as §1"}, "[5]": {"assay": "Half life in mouse tumor implanted with mouse 4T1 cells at 5.7 mg/kg,iv measured upto 72 hrs", "type": "ADME, organism-based, Neoplasm"}, "[6]": {"system": "4T1", "assay": "Antitumor activity against mouse 4T1 cells implanted in BALB/c mouse assessed as decrease in serum IL-6 level at 5.7 mg/kg,iv administrated once per week for 4 weeks in presence of MDA-205 by ELISA", "type": "functional, organism-based"}, "[7]": {"system": "4T1", "assay": "Antitumor activity against mouse 4T1 cells implanted in BALB/c mouse assessed as decrease in MMP8 mRNA expression in lung at 20 mg/kg,iv administrated qd for 2 days by qRT-PCR analysis", "type": "functional, organism-based", "details": "time 2.0 day", "method_in_brief": "(§2)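 Day 19 after 4T1 implantation, mice randomised into five groups; iv vehicle or 20 mg/kg plus ip C12-iE-DAP (50 μg/mouse) and MDP (100 μg/mouse) once daily for 2 days; killed after 48 h; lung mRNA for MMP8, MMP9, PROK2, S100A8, S100A9 and IL-1β by qPCR; mean ± SEM.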"}, "[8]": {"assay": "Toxicity in BALB/c mouse injected with mouse 4T1 cells assessed as decrease in body weight at 20 mg/kg,iv administrated once per week for 4 weeks", "type": "organism-based", "parameters": "scale not given: the % may be the effect or the level left", "details": "in vivo, 672 h"}, "[9]": {"system": "4T1", "assay": "Antitumor activity against mouse 4T1 cells xenografted with BALB/c mouse assessed as reduction lung metastatic nodules at 5 to 20 mg/kg,iv administrated once per week for 4 weeks", "type": "functional, organism-based", "details": "dose 5-20 mg/kg", "method_in_brief": "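4T1 cells injected into the mammary fat pad of BALB/c mice; iv saline vehicle or 5, 10 or 20 mg/kg once weekly for 4 weeks; body weight, tumour volume, tumour weight, lung metastatic nodule count and metastasis score recorded; n = 10, mean ± SEM, ANOVA and Student's t test.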"}, "[10]": {"assay": "MRT (0 to infinity) in female Beagle dog at 4 mg/kg,iv measured upto 24 hrs", "type": "ADME, organism-based, Canis lupus familiaris", "details": "in vivo"}, "[11]": {"assay": "Stability in dog plasma assessed as compound remaining at 1 uM incubated for 6 hrs", "type": "ADME, cell-free, Canis lupus familiaris"}, "[12]": {"assay": "Clearance in male rat at 4 mg/kg,iv measured upto 24 hrs", "type": "ADME, organism-based", "details": "in vivo", "method_in_brief": "(§3)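 Rats were given a single iv injection at 2, 4 or 8 mg/kg. Plasma parent drug and released docetaxel were followed over time. Cmax, Tmax, AUC, MRT, t1/2, CL and Vss were reported for males, females and all animals combined.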"}, "[13]": {"system": "4T1", "assay": "Antitumor activity against mouse 4T1 cells implanted in BALB/c mouse assessed as decrease in serum TIMP-1 level at 10 mg/kg,iv administrated once per week for 4 weeks by ELISA", "type": "functional, organism-based", "method_in_brief": "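4T1 fat-pad model in BALB/c mice, iv 5–20 mg/kg once weekly for 4 weeks, with vehicle and naive groups; serum MMP9, TIMP-1, IL-6 and S100A9 measured by mouse ELISA kits.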"}, "[14]": {"assay": "Drug metabolism in human hepatocytes assessed as MDA-205 metabolite formation at 20 uM incubated for 180 mins", "type": "ADME, cell-based, Hepatocyte", "details": "3 h"}, "[15]": {"assay": "AUC (0-infinity) in male rat at 2 mg/kg,iv measured upto 24 hrs", "type": "ADME, organism-based", "parameters": "dose 2 mg/kg, time < 24 hrs, route iv", "details": "in vivo", "method_in_brief": "(§4)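 Single iv dose: rats 2, 4 or 8 mg/kg by intravenous injection; Beagle dogs 1, 2 or 4 mg/kg by intravenous infusion. Plasma concentration–time data were analysed by sex and pooled. Reported parameters: Cmax, Tmax, AUC0−t, AUC0−∞, MRT0−∞, t1/2, CL, Vss, given as mean ± SD.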"}, "[16]": {"system": "4T1", "assay": "Synergistic antitumor activity against mouse 4T1 cells xenografted with BALB/c mouse assessed as decrease in tumor volume at 10 mg/kg,iv administrated in combination with doxorubicin once per week for 4 weeks", "type": "functional, organism-based"}, "[17]": {"assay": "Chronic toxicity in female Beagle dog at 3 to 18 mg/kg,iv administered once per week for 30 days", "type": "organism-based, Canis lupus familiaris", "details": "in vivo, 720 h, dose 3-18 mg/kg, time 30 day", "method_in_brief": "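Long-term toxicity: rats given iv 2, 4 or 8 mg/kg and dogs 3, 6 or 18 mg/kg once weekly over 30 days; toxicokinetics recorded; highest non-severely toxic dose determined by sex.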"}, "[18]": {"assay": "Drug concentration in rat brain at 4 mg/kg,iv measured after 24 hrs", "type": "ADME, organism-based", "details": "in vivo", "method_in_brief": "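Rats received 4 mg/kg iv. Parent drug and released docetaxel were assayed in tissues and plasma from the first sampling at 0.25 h to 24 h. The lower limit of quantitation was 200 ng/g.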"}, "[19]": {"assay": "Drug metabolism in mouse hepatocytes assessed as docetaxel metabolite formation at 20 uM incubated for 180 mins", "type": "ADME, cell-based, Hepatocyte", "details": "3 h"}, "[20]": {"assay": "Drug excretion in rat urine at 4 mg/kg,iv measured upto 72 hrs", "type": "ADME, organism-based", "details": "read-out: Drug excretion"}, "[21]": {"assay": "Volume of distribution at steady state in Beagle dog at 4 mg/kg,iv measured upto 24 hrs", "type": "ADME, organism-based, Canis lupus familiaris", "details": "in vivo, read-out: Vdss"}, "[22]": {"assay": "AUC (0-infinity) in male Beagle dog at 1 mg/kg,iv measured upto 24 hrs", "type": "ADME, organism-based, Canis lupus familiaris", "parameters": "dose 1 mg/kg, time < 24 hrs, route iv", "details": "in vivo", "method_in_brief": "as §4"}, "[23]": {"assay": "Cmax in rat at 2 mg/kg,iv measured upto 24 hrs", "type": "ADME, organism-based", "parameters": "time < 24 hrs, dose 2 mg/kg, route iv", "details": "in vivo", "method_in_brief": "as §3"}, "[24]": {"assay": "Volume of distribution at steady state in male Beagle dog at 4 mg/kg,iv measured upto 24 hrs", "type": "ADME, organism-based, Canis lupus familiaris", "details": "in vivo, read-out: Vdss"}, "[25]": {"system": "4T1", "assay": "Antitumor activity against mouse 4T1 cells implanted in BALB/c mouse assessed as decrease in S100A8 mRNA expression in lung at 20 mg/kg,iv administrated qd for 2 days by qRT-PCR analysis", "type": "functional, organism-based", "details": "time 2.0 day", "method_in_brief": "as §2"}, "[26]": {"assay": "Tmax in rat at 2 mg/kg,iv measured upto 24 hrs", "type": "ADME, organism-based", "details": "in vivo"}, "[27]": {"assay": "Volume of distribution at steady state in female Beagle dog at 1 mg/kg,iv measured upto 24 hrs", "type": "ADME, organism-based, Canis lupus familiaris", "details": "in vivo, read-out: Vdss"}, "[28]": {"target": "Cytochrome P450 2C8 (Homo sapiens, UniProt P10632)", "sequence (P10632 whole entry)": "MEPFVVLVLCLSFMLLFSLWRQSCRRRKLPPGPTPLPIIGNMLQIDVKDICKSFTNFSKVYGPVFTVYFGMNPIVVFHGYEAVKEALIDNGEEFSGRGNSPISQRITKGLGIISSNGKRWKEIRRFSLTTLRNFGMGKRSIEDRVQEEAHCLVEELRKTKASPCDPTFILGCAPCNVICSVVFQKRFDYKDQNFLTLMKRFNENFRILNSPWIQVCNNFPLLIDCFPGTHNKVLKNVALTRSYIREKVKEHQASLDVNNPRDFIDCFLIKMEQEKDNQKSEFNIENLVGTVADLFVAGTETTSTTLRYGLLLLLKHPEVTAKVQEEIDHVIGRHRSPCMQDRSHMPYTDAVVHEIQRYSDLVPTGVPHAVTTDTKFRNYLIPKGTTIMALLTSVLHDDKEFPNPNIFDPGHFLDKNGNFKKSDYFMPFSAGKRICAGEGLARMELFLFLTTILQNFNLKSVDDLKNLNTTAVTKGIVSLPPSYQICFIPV", "assay": "Inhibition of CYP2C8 in human liver microsomes using probe substrate in presence of NADPH", "type": "ADME, Microsome"}, "[29]": {"assay": "Half life in female Beagle dog at 4 mg/kg,iv measured upto 24 hrs", "type": "ADME, organism-based, Canis lupus familiaris", "details": "in vivo"}},
  "note": "Activity calls are given as the source filed them. No cut-off for these calls is given here.",
  "data": [
    {"compound": "CC(=O)O[C@@]12CO[C@@H]1C[C@H](O)[C@@]1(C)C(=O)[C@H](O)C3=C(C)[C@@H](OC(=O)[C@H](O)[C@@H](NC(=O)OC(C)(C)C)c4ccccc4)C[C@@](O)([C@@H](OC(=O)c4ccccc4)[C@H]21)C3(C)C", "note": "[DOCETAXEL ANHYDROUS]", "values": [
      {"measurement": "Activity", "setting": "[1]", "value": "Active"},
      {"measurement": "Activity", "setting": "[2]", "value": "inactive"},
      {"measurement": "Activity", "setting": "[3]", "value": "inactive"},
      {"measurement": "Activity", "setting": "[4]", "value": "inactive"},
      {"measurement": "half-life", "setting": "[5]", "value": 49.1, "unit": "h"},
      {"measurement": "Activity", "setting": "[6]", "value": "Active"}
    ]},
    {"compound": "CC(=O)O[C@@]12CO[C@@H]1C[C@H](O)[C@@]1(C)C(=O)[C@H](O)C3=C(C)[C@@H](OC(=O)[C@H](OC(=O)CCC(=O)NCCCC[C@H](NC(=O)CC[C@@H](NC(=O)[C@H](C)NC(=O)/C=C/c4ccc(F)cc4Cl)C(N)=O)C(=O)O)[C@@H](NC(=O)OC(C)(C)C)c4ccccc4)C[C@@](O)([C@@H](OC(=O)c4ccccc4)[C@H]21)C3(C)C", "values": [
      {"measurement": "Activity", "setting": "[7]", "value": "Active"},
      {"measurement": "Activity", "setting": "[8]", "value": 8, "unit": "%"},
      {"measurement": "Activity", "setting": "[9]", "value": "Active"},
      {"measurement": "MRT inf", "setting": "[10]", "value": 26, "unit": "min"},
      {"measurement": "Stability", "setting": "[11]", "value": "Stable"},
      {"measurement": "clearance", "setting": "[12]", "value": 3.28, "unit": "mL/min/kg"},
      {"measurement": "Activity", "setting": "[13]", "value": "Active"},
      {"measurement": "Drug metabolism", "setting": "[14]", "value": "Metabolite_Detected"},
      {"measurement": "AUC(0-inf)", "setting": "[15]", "value": 6120, "unit": "ng·h/mL"},
      {"measurement": "Activity", "setting": "[16]", "value": "Active"},
      {"measurement": "Activity", "setting": "[17]", "value": "Non-Toxic"},
      {"measurement": "Drug uptake", "setting": "[18]", "value": "Active"},
      {"measurement": "Drug metabolism", "setting": "[19]", "value": "Metabolite_Detected"},
      {"measurement": "dose excreted at 72 h", "setting": "[20]", "value": 9.38, "unit": "%"},
      {"measurement": "Vd", "setting": "[21]", "value": 0.08, "unit": "L/kg"},
      {"measurement": "AUC(0-inf)", "setting": "[22]", "value": 1630, "unit": "ng·h/mL"},
      {"measurement": "Cmax", "setting": "[23]", "value": 15200, "unit": "ng/mL"},
      {"measurement": "Vd", "setting": "[24]", "value": 0.075, "unit": "L/kg"},
      {"measurement": "Activity", "setting": "[25]", "value": "Active"},
      {"measurement": "Tmax", "setting": "[26]", "value": 4.98, "unit": "min"},
      {"measurement": "Vd", "setting": "[27]", "value": 0.204, "unit": "L/kg"},
      {"measurement": "IC50", "setting": "[28]", "value": 9.97, "unit": "µM"},
      {"measurement": "half-life", "setting": "[29]", "value": 33.8, "unit": "min"}
    ]}
  ]
}
